In publication PMC6542785 (Acta Pharmaceutica Sinica. B, 2018):

Assays:
Format in all cases: cell-based, human
[1] = system: MCF-7/ADR cells; assay: Dox efflux assay
How it was run: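 MCF-7/ADR and MCF-7 cells, in RPMI-1640 with 10% FBS and penicillin/streptomycin (1 μg/mL doxorubicin added to maintain the ADR line), loaded with test compound (10 µg/mL Dox equivalent) for 4 h. Washed, then chased in fresh drug-free medium for 2 or 4 h at 37 °C. Collected and PBS-washed; retained Dox read by flow cytometry. Efflux ratio from retained versus initial uptake; mean ± SD, n=3.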

[2] = system: mitochondria of MCF-7 cells; assay: Mitochondria targeting, quantification in isolated mitochondria; settings: 10 μg/mL Dox equivalent, flow cytometry, n=3
How it was run: (§1)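 HeLa cells (DMEM) or MCF-7 cells (RPMI-1640), both with 10% FBS, grown at 37 °C, 5% CO2 and treated in 12-well plates with test compound (10 μg/mL Dox equivalent). Collected into mitochondria extraction reagent on ice for 10 min, then homogenised. Spun at 600×g for 10 min; supernatant spun at 11,000×g for 10 min. Pelleted mitochondria analysed for Dox by flow cytometry.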

[3] = system: mitochondria of HeLa cells; assay: as above; settings: 10 μg/mL Dox equivalent, flow cytometry, n=3
How it was run: as §1

In the case of COc1cccc2c1C(=O)c1c(O)c3c(c(O)c1C2=O)C[C@@](O)(C(=O)CO)C[C@@H]3O[C@H]1C[C@H](N)[C@H](O)[C@H](C)O1 [Dox, doxorubicin], the “Dox efflux rate in MCF-7/ADR, fold higher than in MCF-7 cells” value ([1]; 2 h in drug-free medium after 4 h loading) is reported as 1.74 fold, the “Dox efflux rate in MCF-7/ADR, fold higher than in MCF-7 cells” value ([1]; 4 h in drug-free medium after 4 h loading) is reported as 2.08 fold and the mitochondria distribution [2] is reported as under 5%. For the same compound, the mitochondria distribution [3] was under 5%.
